Reference: ChEMBL document CHEMBL4725282, “Discovery of a Conformationally Constrained Oxazolidinone with Improved Safety and Efficacy Profiles for the Treatment of Multidrug-Resistant Tuberculosis” (J Med Chem, 2020)
pIC50: −log10 of the molar value. Values after ≈ are worked out from the molar mass of the structure shown. Active and inactive are the calls of the source. No cut-off for these calls is given here.

Tests used:
[1] = Toxicity in Mycobacterium tuberculosis H37Rv infected Balb/c mouse assessed as change in body weight at 25 mg/kg/day, po administered via gavage 5 times per week for 3 weeks starting from 10 days post-infection (reference value: 21.29 +/- 0.84 g); type: organism-based; settings: in vivo, 504 h, time 21 day
[2] = test system: Mycobacterium tuberculosis; test: (§1) Antitubercular activity against Mycobacterium tuberculosis H37Rv infected in Balb/c mouse assessed as lung bacterial burden by measuring colony forming unit at 25 mg/kg/day, po administered via gavage 5 times per week for 3 weeks starting from 10 days post-infection and measured 24 hrs post last dose (reference value: 7.102 +/- 0.152 log10CFU); type: functional; settings: time 22 day
In short: (§2)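 Female SPF BALB/c mice, 6 per group, aerosol-infected with M. tuberculosis H37Rv to deposit 50-100 bacilli per lung. Compound suspended in 0.5% CMC, given by oral gavage from day 10 post-infection, 5 times per week for 3 weeks; controls got 0.5% CMC. Lungs harvested the day after the last dose, homogenised, diluted in HBSS, plated on 7H11 agar in duplicate, incubated 3 weeks at 37 °C. Result expressed as mean log10 CFU; t-test versus control.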

[3] = test system: Mycobacterium tuberculosis; test: Antitubercular activity against Mycobacterium tuberculosis H37Rv incubated for 7 days by microplate alamar blue assay; type: functional; settings: Mycobacterium tuberculosis, H37Rv, 168 h, time 7 day; read-out: MIC
In short: (§3)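 MIC determined by microplate alamar blue assay (MABA) following a published protocol.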

[4] = test system: Mycobacterium tuberculosis; test: Antitubercular activity against Mycobacterium tuberculosis isolate 12525 incubated for 7 days by microplate alamar blue assay; type: functional; settings: isolate 12525, 168 h, time 7 day; in short: as §3
[5] = test system: Mycobacterium tuberculosis; test: Antitubercular activity against Mycobacterium tuberculosis H37Rv infected in Balb/c mouse assessed as reduction in lung bacterial burden at 25 to 100 mg/kg/day, po administered via gavage 5 times per week for 3 weeks starting from 10 days post-infection and measured 24 hrs post last dose; type: functional, organism-based; settings: dose mg/kg/day 25-100, time 22.0 day; in short: as §2
[6] = Stability in CD-1 mouse liver microsome assessed as parent compound remaining at 1 uM measured after 30 mins in presence of NADPH by LC-MS/MS analysis; type: ADME; settings: liver microsomes, read-out: Stabilty
In short: (§4)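 Liver microsomes (male CD-1 mouse or pooled human), 1 mg/mL protein, compound 1 µM, 37°C with shaking. Started with 1 mM NADPH or run without cofactor. Quenched with ice-cold ACN/MeOH containing internal standard. Parent quantified by LC-MS/MS; 30 min concentration normalised to time zero.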

[7] = Toxicity in Mycobacterium tuberculosis H37Rv infected Balb/c mouse assessed as change in body weight at 100 mg/kg/day, po administered via gavage 5 times per week for 3 weeks starting from 10 days post-infection (reference value: 21.29 +/- 0.84 g); type: organism-based; settings: in vivo, 504 h, time 21 day
[8] = test system: Mycobacterium tuberculosis; test: as §1, with “100” for “25”; type: functional; settings: time 22 day; in short: as §2
[9] = Inhibition of mitochondrial protein synthesis in rat H9c2 cells measured after 5 days by ELISA; type: cell-based; settings: H9c2, 120 h
In short: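 H9C2 cells in DMEM with 10% FBS, seeded 1500/well. After 18 h, compound added at final 0.03–200 μM (3-fold series), then 5 days at 37 °C, 5% CO2; 0.5% DMSO negative control. MPS inhibition read by MitoBiogenesis In-Cell ELISA; IC50 calculated.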

[10] = Stability in CD-1 mouse liver microsome at 1 uM measured after 30 mins in absence of NADPH by LC-MS/MS analysis; type: ADME; settings: microsomes, 0.5 h; in short: as §4
[11] = test system: Mycobacterium tuberculosis; test: Antitubercular activity against Mycobacterium tuberculosis H37Rv infected in Balb/c mouse assessed as reduction in lung bacterial burden at 50 to 100 mg/kg/day, po administered via gavage 5 times per week for 3 weeks starting from 10 days post-infection and measured 24 hrs post last dose; type: functional, organism-based; settings: dose mg/kg/day 50-100, time 22.0 day; in short: as §2
HepG2 = test: Cytotoxicity against human HepG2 cells assessed as reduction in cell viability measured after 48 hrs by MTT assay; type: cell-based; settings: HepG2, 48 h
In short: (§5)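 Cytotoxicity on Vero or HepG2 cells by MTT assay, run as previously reported.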

[12] = molecular target: T1, Amine oxidase [flavin-containing] A (Homo sapiens, UniProt P21397); test: Inhibition of recombinant human MAOA expressed in baculovirus infected insect cells using kynuramine as substrate measured after 20 mins by LC-MS/MS analysis
T1 sequence (P21397 whole entry): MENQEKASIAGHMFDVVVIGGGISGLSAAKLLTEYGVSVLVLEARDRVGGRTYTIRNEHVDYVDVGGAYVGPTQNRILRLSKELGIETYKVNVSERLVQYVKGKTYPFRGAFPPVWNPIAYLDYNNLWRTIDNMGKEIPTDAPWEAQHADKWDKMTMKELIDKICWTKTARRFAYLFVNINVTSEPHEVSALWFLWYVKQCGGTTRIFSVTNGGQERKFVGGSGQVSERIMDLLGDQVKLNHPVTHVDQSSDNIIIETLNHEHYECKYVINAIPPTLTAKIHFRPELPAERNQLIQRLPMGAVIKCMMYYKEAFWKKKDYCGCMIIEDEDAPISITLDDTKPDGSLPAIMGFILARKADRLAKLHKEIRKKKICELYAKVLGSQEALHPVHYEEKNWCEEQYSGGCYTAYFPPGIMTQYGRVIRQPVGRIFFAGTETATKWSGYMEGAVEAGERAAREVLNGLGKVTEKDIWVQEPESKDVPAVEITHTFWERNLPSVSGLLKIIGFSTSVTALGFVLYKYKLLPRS
In short: (§6)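 Recombinant human MAO-A or MAO-B (50 μg/mL) in 100 mM potassium phosphate pH 7.4 with 5 mM MgCl2. Kynuramine substrate at 50 μM (MAO-A) or 25 μM (MAO-B). […] 4-Hydroxyquinoline formation measured by LC-MS/MS versus vehicle; IC50 derived.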

Vero = test: Cytotoxicity against African green monkey Vero cells assessed as reduction in cell viability measured after 48 hrs by MTT assay; type: cell-based; settings: Chlorocebus sabaeus; in short: as §5
[13] = molecular target: T2, Amine oxidase [flavin-containing] B (Homo sapiens, UniProt P27338); test: Inhibition of recombinant human MAOB expressed in baculovirus infected insect cells using kynuramine as substrate measured after 20 mins by LC-MS/MS analysis; in short: as §6
T2 sequence (P27338 whole entry): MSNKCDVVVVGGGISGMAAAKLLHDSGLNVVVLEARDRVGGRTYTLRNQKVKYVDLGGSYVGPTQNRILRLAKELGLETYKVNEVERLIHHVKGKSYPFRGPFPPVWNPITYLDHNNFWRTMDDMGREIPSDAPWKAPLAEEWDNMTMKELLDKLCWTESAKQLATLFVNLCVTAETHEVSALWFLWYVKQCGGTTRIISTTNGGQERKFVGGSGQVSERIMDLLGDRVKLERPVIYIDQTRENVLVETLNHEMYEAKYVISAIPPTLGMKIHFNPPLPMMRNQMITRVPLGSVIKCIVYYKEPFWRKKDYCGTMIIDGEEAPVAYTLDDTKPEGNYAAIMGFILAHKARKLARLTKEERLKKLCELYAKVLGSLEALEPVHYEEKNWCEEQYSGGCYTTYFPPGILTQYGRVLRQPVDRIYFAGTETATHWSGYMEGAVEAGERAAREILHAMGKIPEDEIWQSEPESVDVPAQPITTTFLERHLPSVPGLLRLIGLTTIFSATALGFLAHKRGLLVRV

| SMILES | Activity [1] [g] | Activity [2] [log10CFU] | MIC [3] [µg/mL] | MIC [4] [µg/mL] | Activity [5] | remaining at 0.5 h, 1 µM [6] [%] | Activity [7] [g] | Activity [8] [log10CFU] | pIC50 [9] | Stabilty [10] | Activity [11] | IC50 (HepG2) [µg/mL] | pIC50 [12] | IC50 (Vero) [µg/mL] | pIC50 [13] |
| --- | --- | --- | --- | --- | --- | --- | --- | --- | --- | --- | --- | --- | --- | --- | --- |
| NNC(=O)c1ccncc1 [ISONIAZID] | 21.3 | 1.929 | 0.03 (≈ 0.219 µM) | > 10 | – | – | – | – | – | – | – | – | – | – | – |
| CC(=O)NC[C@@H]1OC(=O)N2c3cc(F)c(N4CCSCC4)cc3OC[C@@H]12 | – | – | – | – | Active | – | – | – | – | – | – | – | – | – | – |
| CC(=O)NC[C@H]1CN(c2ccc(N3CCOCC3)c(F)c2)C(=O)O1 [LINEZOLID] | – | – | 0.32 (≈ 0.949 µM) | 0.23 (≈ 0.682 µM) | – | 111 | 20.83 | 4.136 | 5.10 | Stable | Active | – | – | – | – |
| CC(=O)NC[C@H]1CN(c2ccc(N3CCSCC3)c(F)c2)C(=O)O1 [SUTEZOLID] | – | – | 0.1 (≈ 0.283 µM) | 0.06 (≈ 0.17 µM) | – | 54.8 | – | – | 5.09 | Stable | – | > 64 | 4.89 | > 64 | 6.15 |
